Data set [1] addresses Metabotropic glutamate receptor 1 (Rattus norvegicus) (UniProt P23385). The data set can be described thus: Agonist activity at rat mGlu1 receptor expressed in HEK293 cells assessed as increase in intracellular calcium by FLIPR assay relative to control. Further details: concentration or dose not given beside the values; call rule not given here. The class given is functional, cell-based. The procedure, abridged: (§1)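 Rat mGlu1a transiently transfected into HEK-293 cells, which were loaded with Fluo-3 AM for 1 h and then washed 4 times in assay buffer (DMEM with Hank's salts, 20 mM HEPES). [Ca2+]i was read on a fluorometric imaging plate reader and converted to fluorescence ratios. EC50 is the mean of separate values from at least three individual experiments.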
Background: Calcium assays in cells follow changes in intracellular calcium, usually with a dye or a luminescent sensor.

Data set [2] shares this target. Kind of data set: Agonist activity at rat mGlu1 receptor expressed in CHO cells assessed as […] of glutamate-activated K+ currents by electrophysiology relative to glutamate. The data set is classed as functional, cell-based. The arrangement: concentration or dose not given beside the values.
A short description of data set [3]: Metabolic stability in rat microsomes assessed as intrinsic clearance per mg protein. The data set is classed as ADME, Microsome.
A further data set has as its system Rattus norvegicus. Kind of data set: Volume of distribution in rat at 10 mg/kg, iv and po. The class given is ADME, organism-based. Further details: dose 10 mg/kg, route oral. Conditions: in vivo. The method in brief:
(§2)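 Wistar rats, two per group, fitted with implanted jugular vein catheters. These catheters were used for the iv bolus and for blood sampling. Blood was drawn at 0.3, 0.5, 1, 2, 4, 8 and 24 h after iv or po administration for the plasma pharmacokinetic parameters.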

A short description of data set [4]: Half life in rat at 10 mg/kg, iv and po. The class given is ADME, organism-based. The arrangement: dose 10 mg/kg, route oral. Particulars: in vivo. The method in brief: as §2
Data set [5] in a line: Cmax in rat plasma at 10 mg/kg, po. The data set is classed as ADME, organism-based. Further details: dose 10 mg/kg, route oral. The procedure, abridged: as §2
Data set [6] addresses T1, Metabotropic glutamate receptor 1 (Rattus norvegicus, UniProt P23385). The data set can be described thus: Agonist activity at rat mGlu1 receptor expressed in CHO cells assessed as potentiation of glutamate-activated K+ currents by electrophysiology.
Data set [7] deals with T1, Metabotropic glutamate receptor 1. Kind of data set: Agonist activity at rat mGlu1 receptor expressed in HEK293 cells assessed as increase in intracellular calcium by FLIPR assay. The class given is functional, cell-based. The procedure, abridged: as §1
Data set [8] in a line: Clearance in rat at 1 mg/kg, iv and 10 mg/kg, po. The class given is ADME, organism-based. Conditions: in vivo. The procedure, abridged:
as §2

Data set [9] in a line: Volume of distribution in rat at 1 mg/kg, iv and 10 mg/kg, po. The class given is ADME, organism-based. Conditions: in vivo, read-out: Vdss. The method in brief: as §2
Data set [10] can be described thus: Half life in rat at 1 mg/kg, iv and 10 mg/kg, po. The data set is classed as ADME, organism-based. Particulars: in vivo. The method in brief:
as §2

Data set [11] in a line: Ratio of drug level in brain to plasma in rat at 1 mg/kg, iv and 6 mg/kg, po. The data set is classed as ADME, organism-based. Particulars: in the assay text read “10 mg/kg” for “6 mg/kg”, read-out: BPR. The procedure, abridged: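 Brain/plasma ratio came from iv infusion in Wistar rats, two per group, at 1 mg/kg/h via catheter. Blood was sampled sublingually at 1, 3 and 5 h after administration. Brain tissue was taken by decapitation under isoflurane anaesthesia.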

A short description of data set [12]: Clearance in rat at 5 mg/kg, iv and 10 mg/kg, po. The data set is classed as ADME, organism-based. Conditions: in vivo. The procedure, abridged: as §2
The nature of data set [13]: Volume of distribution in rat at 5 mg/kg, iv and 10 mg/kg, po. Particulars: in vivo, read-out: Vdss. The data set is classed as ADME, organism-based. The procedure, abridged:
as §2

Data set [14] can be described thus: Half life in rat at 5 mg/kg, iv and 10 mg/kg, po. The data set is classed as ADME, organism-based. Particulars: in vivo. The procedure, abridged:
as §2

The nature of data set [15]: Clearance in rat at 3 mg/kg, iv and 6 mg/kg, po. Conditions: in vivo. The data set is classed as ADME, organism-based. The procedure, abridged: as §2
Data set [16] in a line: Volume of distribution in rat at 3 mg/kg, iv and 6 mg/kg, po. The data set is classed as ADME, organism-based. Conditions: in vivo, read-out: Vdss. The method in brief:
as §2

Data set [17] in a line: Half life in rat at 3 mg/kg, iv and 6 mg/kg, po. Conditions: in vivo. The class given is ADME, organism-based. The procedure, abridged:
as §2

A short description of data set [18]: Cmax in rat plasma at 6 mg/kg, po. Further details: dose 6 mg/kg, route oral. The class given is ADME, organism-based. The procedure, abridged: as §2

Structures are written as SMILES.

Sequence of Metabotropic glutamate receptor 1 (Rattus norvegicus) (P23385 19-1199 limits assumed): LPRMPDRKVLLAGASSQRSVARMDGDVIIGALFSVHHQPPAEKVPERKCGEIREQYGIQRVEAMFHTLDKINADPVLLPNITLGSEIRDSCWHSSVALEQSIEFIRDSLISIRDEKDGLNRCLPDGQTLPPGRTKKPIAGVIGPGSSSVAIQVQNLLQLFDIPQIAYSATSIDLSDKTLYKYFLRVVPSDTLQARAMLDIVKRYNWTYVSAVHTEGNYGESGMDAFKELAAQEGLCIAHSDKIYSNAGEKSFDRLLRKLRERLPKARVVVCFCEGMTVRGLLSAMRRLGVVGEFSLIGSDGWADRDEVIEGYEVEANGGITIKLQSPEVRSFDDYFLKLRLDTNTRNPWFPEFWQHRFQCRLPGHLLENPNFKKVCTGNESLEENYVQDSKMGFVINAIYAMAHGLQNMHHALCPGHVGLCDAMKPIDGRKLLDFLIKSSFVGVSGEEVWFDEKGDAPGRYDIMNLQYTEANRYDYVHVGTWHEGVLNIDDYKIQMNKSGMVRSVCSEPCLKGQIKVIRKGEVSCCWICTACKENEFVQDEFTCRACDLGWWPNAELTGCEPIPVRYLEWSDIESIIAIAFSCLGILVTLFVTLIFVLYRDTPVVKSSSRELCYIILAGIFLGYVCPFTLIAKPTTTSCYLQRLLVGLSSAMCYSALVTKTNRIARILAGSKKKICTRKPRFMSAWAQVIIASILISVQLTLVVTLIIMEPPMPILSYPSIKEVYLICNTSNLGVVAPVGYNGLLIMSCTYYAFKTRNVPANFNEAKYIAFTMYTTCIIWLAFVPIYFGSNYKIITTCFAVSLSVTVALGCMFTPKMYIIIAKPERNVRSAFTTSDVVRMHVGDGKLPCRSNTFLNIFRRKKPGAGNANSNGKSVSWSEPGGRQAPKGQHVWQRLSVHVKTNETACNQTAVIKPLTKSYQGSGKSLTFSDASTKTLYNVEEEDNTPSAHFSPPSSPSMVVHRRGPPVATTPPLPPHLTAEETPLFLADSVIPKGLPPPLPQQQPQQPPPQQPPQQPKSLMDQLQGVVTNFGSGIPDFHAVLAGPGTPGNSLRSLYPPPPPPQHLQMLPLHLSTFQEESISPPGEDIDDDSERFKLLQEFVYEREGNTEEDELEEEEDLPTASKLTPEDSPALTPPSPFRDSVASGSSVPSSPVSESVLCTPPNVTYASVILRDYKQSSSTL
T1 sequence (P23385 whole entry): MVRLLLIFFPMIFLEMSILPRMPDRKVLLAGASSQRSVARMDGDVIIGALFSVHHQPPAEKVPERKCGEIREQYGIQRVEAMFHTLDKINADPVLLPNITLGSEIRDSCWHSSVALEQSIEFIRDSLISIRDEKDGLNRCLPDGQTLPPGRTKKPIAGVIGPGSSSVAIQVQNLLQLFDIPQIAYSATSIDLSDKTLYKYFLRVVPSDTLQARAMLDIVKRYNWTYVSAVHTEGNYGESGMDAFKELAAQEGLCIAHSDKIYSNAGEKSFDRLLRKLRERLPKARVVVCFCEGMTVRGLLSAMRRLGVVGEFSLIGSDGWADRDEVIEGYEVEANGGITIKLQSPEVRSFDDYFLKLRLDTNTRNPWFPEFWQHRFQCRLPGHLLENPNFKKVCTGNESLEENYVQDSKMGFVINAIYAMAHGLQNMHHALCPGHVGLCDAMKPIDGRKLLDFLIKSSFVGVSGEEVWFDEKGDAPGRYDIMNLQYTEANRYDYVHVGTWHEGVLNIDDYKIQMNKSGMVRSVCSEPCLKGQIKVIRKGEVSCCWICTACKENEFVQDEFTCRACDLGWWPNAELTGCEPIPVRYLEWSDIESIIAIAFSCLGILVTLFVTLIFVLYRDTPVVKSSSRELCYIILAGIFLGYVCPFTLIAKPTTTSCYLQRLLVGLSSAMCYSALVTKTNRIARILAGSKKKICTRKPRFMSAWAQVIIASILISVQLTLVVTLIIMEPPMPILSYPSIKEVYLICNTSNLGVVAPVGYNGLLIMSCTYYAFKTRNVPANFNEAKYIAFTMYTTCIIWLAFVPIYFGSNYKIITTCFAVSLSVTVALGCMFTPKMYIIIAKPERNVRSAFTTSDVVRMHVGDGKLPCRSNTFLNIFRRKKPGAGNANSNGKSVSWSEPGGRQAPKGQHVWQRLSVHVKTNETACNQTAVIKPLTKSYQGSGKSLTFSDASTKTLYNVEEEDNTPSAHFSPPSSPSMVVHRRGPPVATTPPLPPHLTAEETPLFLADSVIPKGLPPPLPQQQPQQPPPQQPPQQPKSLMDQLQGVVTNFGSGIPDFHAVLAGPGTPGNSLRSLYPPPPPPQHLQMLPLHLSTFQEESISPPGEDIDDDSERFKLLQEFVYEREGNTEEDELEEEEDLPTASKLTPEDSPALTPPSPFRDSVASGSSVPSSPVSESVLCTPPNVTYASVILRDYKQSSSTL

`O=C(Nc1nc(C(F)(F)F)co1)C1c2ccccc2Oc2ccccc21`: the Activity was found to be 86% in [1] and 1130% in data set [2]. The clearance in data set [3] was 108 µL/min/mg. The same compound returned a Vdss in the data set with Rattus norvegicus of 0.67 L/kg. The half-life in [4] was 0.91 h. For the same compound, the Cmax in [5] was determined as 1330 ng/mL. Moreover, in data set [6], the EC50 was determined as 202 nM.

`O=C(Nc1ncc(C(F)(F)F)o1)C1c2ccccc2Oc2cc(F)ccc21` (racemic): the EC50 result in [7] (hek293) was “Not Active”. Besides, the clearance in [3] came out at 28 µL/min/mg.

With `O=C(Nc1nc(C(F)(F)F)co1)C1c2ccccc2Oc2cc(F)ccc21` (racemic), the figures for the EC50 in [7] (read-out: EC50) and in [6] were 40 nM and 260 nM, respectively. Besides, the Activity in data set [1] was 50%; in data set [2], 570%. In addition, in [3], the clearance stood at 34 µL/min/mg.

For `O=C(Nc1ncc(C(F)(F)F)o1)C1c2ccc(F)cc2Oc2cc(F)ccc21`, the EC50 result in [7] (hek293) was “Not Active”.

For the compound `O=C(Nc1ncc(C(F)(F)F)o1)C1c2cccc(F)c2Oc2c(F)cccc21`, the EC50 in data set [7] (read-out: EC50) is 25 nM; in [6] it was 162 nM. The Activity was 36% in data set [1] and 568% in data set [2]. Also, the clearance in data set [3] was 12 µL/min/mg.

`O=C(Nc1ncc(C(F)(F)F)o1)C1c2ccccc2Oc2c(F)cccc21` (racemic): the figures for the Activity in data set [1] and in data set [2] were 50% and 910%, respectively. In addition, the clearance in data set [3] stood at 32 µL/min/mg. Besides, the EC50 in [6] was 131 nM.

Consider `O=C(Nc1ncc(C(F)(F)F)o1)C1c2ccccc2Oc2ccc(F)cc21` (racemic), for which the EC50 in [7] (read-out: EC50) was found to be 20 nM; in [6], 67 nM. The Activity in [1] stood at 57%; in data set [2] it was 1220%. Moreover, in [3], the clearance stood at 40 µL/min/mg.

`O=C(Nc1nc(C(F)(F)F)co1)C1c2cccc(F)c2Oc2c(F)cccc21`: the concentration for a half-maximal effect (EC50) in [7] (read-out: EC50) was determined as 47 nM; in data set [6], 161 nM. In addition, the Activity in data set [1] is 51%; in data set [2], 707%. For the same compound, the values for the clearance in data set [3] and in [8] were 18 µL/min/mg and 3.79 mL/min/kg, respectively. Besides, the concentration in [5] peaked (Cmax) at 2070 ng/mL. Further, the Vd in data set [9] was 0.43 L/kg. This compound also gave a half-life in [10] of 3.9 h. Moreover, the Kp in [11] was found to be 0.2.

As to `O=C(Nc1nc(C(F)(F)F)co1)C1c2ccccc2Oc2c(F)cccc21` (racemic), the values for the 50% effective concentration (EC50) in data set [7] (read-out: EC50) and in [6] were 19 nM and 102 nM, respectively. Moreover, the Activity in data set [1] stood at 84%; in [2], 1190%. Moreover, the clearance in data set [3] turned out to be 33 µL/min/mg; in [12], 3.3 mL/min/kg. This compound had a Cmax in data set [5] of 1440 ng/mL. The Vd in [13] stood at 0.99 L/kg. Also, the half-life in data set [14] is 3.7 h.

`O=C(Nc1ncc(C(F)(F)F)o1)C1c2ccccc2Oc2ccccc21`: the Activity worked out at 104% in data set [1] and 3060% in [2]. Besides, in [3], the clearance is 50 µL/min/mg. In data set [6], the EC50 is 394 nM.

Consider `O=C(Nc1nc(C(F)(F)F)co1)C1c2ccc(F)cc2Oc2cc(F)ccc21`, for which, in [7] (hek293), the EC50 result is “Not Active”. Also, in data set [3], the clearance is 38 µL/min/mg.

Take `Cc1nc(NC(=O)C2c3ccccc3Oc3ccccc32)no1`: the half-maximal effective concentration (EC50) is 52 nM in data set [7] (read-out: EC50) and 220 nM in data set [6]. Besides, the Activity in data set [1] worked out at 100%. Moreover, in data set [3], the clearance was 42 µL/min/mg. This compound also showed a Vdss with Rattus norvegicus of 1.7 L/kg. For the same compound, the half-life in data set [4] is 0.32 h. The compound further yielded a maximum concentration (Cmax) in data set [5] of 1330 ng/mL.

As for `O=C(Nc1nc(C(F)(F)F)co1)C1c2cc(F)ccc2Oc2ccc(F)cc21`, the results for the Activity in [1] and in data set [2] were 48% and 300%, respectively. Besides, the clearance in data set [3] amounted to 9 µL/min/mg; in data set [15] it was 7.4 mL/min/kg. In addition, the Vd in data set [16] came to 0.9 L/kg. For the same compound, the half-life in data set [17] was 2.46 h. The Cmax in data set [18] came to 1810 ng/mL. The concentration for a half-maximal effect (EC50) in [6] is 90 nM.

With `O=C(Nc1nc(C(F)(F)F)co1)C1c2ccccc2Oc2ccc(F)cc21` (racemic), the EC50 in data set [7] (read-out: EC50) stood at 40 nM. For the same compound, the Activity in [1] amounted to 63%. In data set [3], the clearance amounted to 61 µL/min/mg.

As a reminder, the half-life is the time in which the quantity being followed falls by half. One may read the Cmax as the maximum level reached in the sampled fluid or tissue. As usually defined, the EC50 is the concentration at which the effect is half-maximal.
